Screening data as filed in PubChem.
A selection: hits, their analogues and other compounds. The true share with any hit is near 4.3%.
HTR2A ag – activates the mouse 5-HT2A serotonin receptor | CHO-K1 mHTR2A beta-arrestin complementation, luminescence; percent of 30 µM serotonin response | hit rate 0.66% among 360,000 | activation, % at 7.6 µM | AID 624169 | P35363;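 active means activation above a run cutoff, the mean activation of all tested compounds plus 3 SD, cut at about 14% in these data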
TAAR1 antag – antagonists of human TAAR1; Q96RJ0; CHO RD-HGA16 TAAR1, Fluo-8 calcium fluorescence, antagonist; inhibition, % at 3 µM; hit rate 1.5% among 360,000;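 active means inhibition above a per-plate cutoff, the mean inhibition of test compounds on that plate plus 3 SD, cut at about 49% in these data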
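Test system – hTAAR1-expressing CHO RD-HGA16 cells, Gα16-coupled · Also added – β-PEA at EC80 concentration, post-compound challenge · Compound – 3 µM, single point · Incubation – dye loading 75 min at 37 °C, then 30 min room temperature · Measured by – Fluo-8 intracellular calcium dye fluorescence, real-time kinetic reads · Benchmarks – vehicle and agonist controls · Replicates – singlicate, one well per test compound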
Beta2AR agonist – agonists of human beta-2 adrenergic receptor inducing internalization | P07550 | Am2.2-beta2AR cells, FAP receptor internalization, flow cytometry | response, % (test concentration not listed) | hit rate 0.43% among 340,000;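 active means response above a set limit, near 3 SD of response in nonfluorescent compounds, cut at about 42% in these data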
Target sequence (P07550 whole entry, looked up): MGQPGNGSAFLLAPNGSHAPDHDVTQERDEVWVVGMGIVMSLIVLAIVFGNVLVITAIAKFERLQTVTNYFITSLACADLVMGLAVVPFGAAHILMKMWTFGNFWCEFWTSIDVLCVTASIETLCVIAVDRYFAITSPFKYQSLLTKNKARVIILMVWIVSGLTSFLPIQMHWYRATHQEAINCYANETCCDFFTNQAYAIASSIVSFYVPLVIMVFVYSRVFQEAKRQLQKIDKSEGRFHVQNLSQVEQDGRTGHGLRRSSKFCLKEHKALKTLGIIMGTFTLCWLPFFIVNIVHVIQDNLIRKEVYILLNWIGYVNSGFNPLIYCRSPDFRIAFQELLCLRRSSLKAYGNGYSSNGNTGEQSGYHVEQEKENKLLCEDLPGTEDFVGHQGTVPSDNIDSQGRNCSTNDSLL
MC4R ag barr – agonists of human melanocortin 4 receptor (MC4R) beta-arrestin; P32245; U2OS MC4R beta-arrestin complementation, luminescence; percent of melanotan II response, DMSO zero; activation, % at 8.9 µM; hit rate 0.98% among 360,000; AID 540308;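 active means activation above a per-plate cutoff, the mean activation of sample wells on that plate plus 3 SD, cut at about 8% in these data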
TAAR1 ag – agonists of human TAAR1; Q96RJ0; CHO RD-HGA16 TAAR1, Fluo-8 calcium fluorescence; vehicle wells 0%, saturating PEA agonist 100%; activation, % at 3 µM; hit rate 0.99% among 360,000; AID 624467;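 active means activation above the mean activation of all test compounds in the run plus 3 SD, cut at about 38% in these data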
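Test system: RD-HGA16 (CHO) cells co-expressing Gα16 and hTAAR1 / Benchmarks: DMSO vehicle as 0%, PEA at EC100 as 100% / Repeats: no replicates (n 1) / Measure: % activation from peak over basal fluorescence ratio, DMSO-to-PEA scaled / Timing: 17-24 h plating, Fluo-8 75 min 37 °C, 30 min RT / Technique: kinetic Fluo-8 calcium fluorescence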
MC4R antag cAMP – blocks human MC4R cAMP signaling | inhibition, % at 6.5 µM | hit rate 0.48% among 360,000 | MC4R-expressing cells, MTII-stimulated cAMP, LANCE TR-FRET;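 active means inhibition above its plate's cutoff, the mean of tested wells on that plate plus 3 SD, cut at about 29% in these data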
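system = U2OS cells with stable human MC4R expression | also added = Melanotan II challenge after compound preincubation | dosing = one concentration, 6.5 µM nominal | incubation = compound 30 min, challenge 1 h, detection 1 h | measured by = TR-FRET with Eu-cAMP and labeled anti-cAMP, 671 nm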
TAAR1 ag conf – confirmation of human TAAR1 agonists; shares compounds with TAAR1 ag; CHO RD-HGA16 TAAR1, Fluo-8 calcium fluorescence; scaled: DMSO 0%, maximal phenethylamine 100%; activation, % at 3 µM; hit rate 82% among 2,400; AID 651783;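 active means activation above a cutoff set at the run's mean compound activation plus 3 SD, cut at about 39% in these data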
Ga16 ag counter – nonselective agonist in parental cells, TAAR1 agonist counter-screen; activation, % at 3 µM; AID 651787; hit rate 50% among 2,400; shares compounds with TAAR1 ag; CHO-Ga16 parental, Fluo-8 calcium fluorescence; normalized to maximal ATP response, DMSO zero;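 active means activation above the run cutoff, the mean activation over all tested wells plus 3 SD, cut at about 12% in these data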
TAAR1 desens – human TAAR1 agonist that also desensitizes the receptor; AID 651951; inhibition, % at 3 µM; shares compounds with TAAR1 ag; hit rate 46% among 2,400; CHO RD-HGA16 hTAAR1, Fluo-8 calcium, beta-PEA response inhibition;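 active means inhibition above the run cutoff, the mean inhibition of all test compounds plus 3 SD, cut at about 49% in these data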;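 further: beta-PEA stimulus applied at its EC80; loss of beta-PEA calcium signal after compound pretreatment read as receptor desensitization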
Ga16 nonsel ant – nonselective Ga16 antagonist in TAAR1 agonist counter-screen; hit rate 39% among 2,400; inhibition, % at 3 µM; CHO-Ga16 ATP-induced calcium, Fluo-8 fluorescence; shares compounds with TAAR1 ag;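 active means inhibition above the plate's mean compound inhibition plus 3 SD, computed per plate, cut at about 22% in these data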
Hits are given with their value; - = inactive; . = no result given.

SMILES	HTR2A ag	TAAR1 antag	Beta2AR agonist	MC4R ag barr	TAAR1 ag	MC4R antag cAMP	TAAR1 ag conf	Ga16 ag counter	TAAR1 desens	Ga16 nonsel ant
Cc1ccccc1CCNC(=O)c1ccc(Cl)c(S(=O)(=O)N2CC(C)OC(C)C2)c1 (configuration not stated)	-	-	-	-	59	-	-	-	-	27
Cc1ccc(CNC(=O)Cn2cnc3c(NC(=O)OCc4ccccc4)ncnc32)o1	-	-	-	-	-	-	.	.	.	.
N=C(N)SCc1ccccc1Cl	-	-	-	-	72	-	82	-	73	-
O=C(NCCNC(=O)c1ccc(-c2ccc(Cl)c(Cl)c2)o1)c1cnccn1	-	82	-	-	63	-	57	40	72	51
CCOC(=O)CC(=O)CSc1nc2c(sc(=S)n2-c2ccccc2)c(=O)[nH]1	-	-	-	-	-	-	.	.	.	.
CCn1c(=N)n(CC(O)c2ccco2)c2ccccc21 (configuration not stated)	-	-	-	-	-	-	.	.	.	.
COc1ccc(OC)c(NC(=O)/C=C/c2ccc(S(=O)(=O)N3CCOCC3)cc2)c1	-	-	-	-	-	-	.	.	.	.
COc1c(Br)cc(Br)cc1/C=N/NC(=O)c1ccncc1	-	-	-	-	-	-	.	.	.	.
Cc1ccc(C)c2c1c1ccccc1n2C	-	-	-	-	-	-	.	.	.	.
Cc1ccc(C(=O)CSC2=C(C#N)C(c3ccco3)CC(=O)N2)c(C)c1 (configuration not stated)	-	-	-	-	74	-	48	25	-	24
COC(=O)[C@]12CCCCC=C1N(CCc1ccc(OC)c(OC)c1)C(=O)[C@H](CC(=O)NCc1ccc(OC)c(OC)c1)C2	-	-	.	.	-	.	.	.	.	.
Cc1ccc(O)c(C(=O)CC(=O)c2ccc(Cl)cc2)c1	-	-	-	-	54	-	43	23	51	37
COc1ccccc1CCn1cnc(-c2ccc(Br)cc2)c1CC(C)C	.	71	.	.	65	.	82	-	56	-
COc1ccc(NC(=O)N2CCCC(c3ccccc3)C2)cc1 (configuration not stated)	-	-	-	-	55	-	61	-	-	-
CCOc1ccc(NS(=O)(=O)c2ccc(C(=O)N3CCCC(C)C3)cc2)cc1 (configuration not stated)	-	79	-	-	114	-	121	80	84	55
CCN=C1NC(c2ccc(C(F)(F)F)cc2)C(C(=O)OC)=C(C)N1Cc1cccc(C(F)(F)F)c1 (configuration not stated)	.	-	.	.	46	.	53	28	-	45
Nc1cc(Cl)ccc1C(=O)OCC(=O)N1CCCC1	-	-	-	-	-	-	.	.	.	.
CC/C(C)=N\N=C\c1c(O)n(CC)c2cc(C3=NNC(=O)CC3)ccc12	-	.	-	-	.	-	.	.	.	.
N#C/C(=C\c1ccc(N2CCCCC2)o1)C(=O)Nc1cccc(Br)c1	-	101	-	-	189	-	93	143	87	90
COc1cc(/C=C/C(=O)OCC(=O)c2ccc3c(c2)NC(=O)CO3)ccc1OC(F)F	-	-	-	-	-	-	.	.	.	.
CC1(C)CC(=O)C(=CN2CCN(C(=O)c3ccco3)CC2)C(=O)C1	-	-	-	-	54	-	63	-	-	-
O=C(NCCc1ccccc1)C(=O)NCC1OCCN1S(=O)(=O)c1ccc([N+](=O)[O-])cc1 (configuration not stated)	-	-	-	-	47	-	73	-	-	-
COc1ccc(-c2nnc3sc(-c4cccs4)nn23)cc1OC	-	-	-	-	-	-	.	.	.	.
Cc1ccc2sc(N(CCCN(C)C)C(=O)c3ccc(S(=O)(=O)N(C)C4CCCCC4)cc3)nc2c1C	-	-	-	-	53	-	-	13	-	-
